Test results as given in ChEMBL document CHEMBL4261600 (Eur J Med Chem, 2018).
Active and inactive are the calls of the source. No cut-off for these calls is given here.

Experiments:
[1] = target: Mitogen-activated protein kinase kinase kinase 5 (Homo sapiens) (UniProt Q99683); experiment: Binding affinity to wild-type human partial length ASK1 (E648 to S964 residues) expressed in bacterial expression system assessed as remaining unbound target protein level at 1000 nM by Kinomescan method relative to control
Summary of the method: (§1)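 KINOMEscan competition binding profile across a panel of 468 kinases and mutants, with the inhibitor tested at a single concentration of 1 μM. Binding is reported as percent of control, meaning signal relative to a DMSO control.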

[2] = system: Tyrosine-protein kinase ABL1 (Homo sapiens), P00519 [F317I]; experiment: Binding affinity to human non-phosphorylated ABL1 F317I mutant (S229 to K512 residues) expressed in mammalian expression system assessed as remaining unbound target protein level at 1000 nM by Kinomescan method relative to control
Summary of the method: (§2)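 KINOMEscan competition-binding profiling across the panel of 468 kinases and mutants, with inhibitor tested at 1 μM. Binding is expressed as percent of control, with DMSO as the reference control.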

[3] = system: COLO 205; experiment: Antiproliferative activity against human COLO205 cells after 72 hrs by Celltiter-Glo assay; format: functional; conditions: COLO 205, 72 h
Summary of the method: (§3)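 Cells seeded at 3000/well in 96-well plates, exposed to serially diluted compound for 72 h at 37 °C, 5% CO2. Viability read by CellTiter-Glo luminescence and normalized to DMSO control. GI50 derived from curve fit, mean of three independent measurements. Culture media: DMEM/10% FBS for adherent lines; IMDM for MV4-11 and MEC-1/2; RPMI 1640 for suspension lines and CHL.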

[4] = system: MV4-11; experiment: Antitumor activity against human MV4-11 cells xenografted in nu/nu mouse assessed as tumor growth inhibition at 20 to 30 mg/kg, po administered via gavage for 21 days measured on day 21 post last dose; format: functional, organism-based
Summary of the method: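 Female nu/nu mice, five weeks old, implanted subcutaneously in the right flank with 5 million MV4-11 cells in PBS/Matrigel 1:1. Daily oral gavage in 0.5% methylcellulose/0.4% Tween80 started at tumor volume 200–400 mm³, 10, 20 or 30 mg/kg/day or vehicle, 5 mice per group. Tumor volume (W²×L)/2 and body weight measured daily; mean ± SEM.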

[5] = target: Homeodomain-interacting protein kinase 3 (Homo sapiens) (UniProt Q9H422); experiment: Binding affinity to wild-type human partial length HIPK3 (M153 to N562 residues) expressed in mammalian expression system assessed as remaining unbound target protein level at 1000 nM by Kinomescan method relative to control
Summary of the method: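 KINOMEscan binding panel of 468 kinases/mutants. Inhibitor was tested at a single concentration of 1 μM. Binding is reported as percent of control, defined relative to a DMSO control.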

[6] = target: Serine/threonine-protein kinase MARK2 (Homo sapiens) (UniProt Q7KZI7); experiment: Binding affinity to wild-type human partial length MARK2 (M1 to R450 residues) expressed in bacterial expression system assessed as remaining unbound target protein level at 1000 nM by Kinomescan method relative to control
[7] = target: Serine/threonine-protein kinase pim-3 (Homo sapiens) (UniProt Q86V86); experiment: Binding affinity to wild-type human partial length PIM3 (G16 to A317 residues) expressed in bacterial expression system assessed as remaining unbound target protein level at 1000 nM by Kinomescan method relative to control
[8] = target: Bone morphogenetic protein receptor type-1B (Homo sapiens) (UniProt O00238); experiment: Binding affinity to wild-type human partial length BMPR1B (D178 to L502 residues) expressed in mammalian expression system assessed as remaining unbound target protein level at 1000 nM by Kinomescan method relative to control
[9] = MRT (0 to infinity) in mouse at 3 mg/kg, iv by LC-MS/MS analysis; format: ADME, organism-based; conditions: in vivo
[10] = target: Serine/threonine-protein kinase Nek4 (Homo sapiens) (UniProt P51957); experiment: Binding affinity to wild-type human full length NEK4 (M1 to F841 residues) expressed in mammalian expression system assessed as remaining unbound target protein level at 1000 nM by Kinomescan method relative to control
Summary of the method: (§4)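 Single-point competition binding screen across a panel of 468 kinases and mutants, with the inhibitor at 1 μM. Binding is read out as percent of a DMSO control, and targets below 1 percent control were classed as strong binders.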

[11] = Antiproliferative activity against human MEC2 cells after 72 hrs by Celltiter-Glo assay; format: functional; conditions: MEC2, 72 h; summary of the method: as §3
[12] = target: Serine/threonine-protein kinase PLK1 (Homo sapiens) (UniProt P53350); experiment: Binding affinity to wild-type human partial length PLK1 (A33 to F325 residues) expressed in mammalian expression system assessed as remaining unbound target protein level at 1000 nM by Kinomescan method relative to control
[13] = system: Tyrosine-protein kinase ABL1 (Homo sapiens), P00519 [Q252H]; experiment: Binding affinity to human phosphorylated ABL1 Q252H mutant expressed in mammalian expression system assessed as remaining unbound target protein level at 1000 nM by Kinomescan method relative to control; summary of the method: as §4
[14] = target: Serine/threonine-protein kinase Nek6 (Homo sapiens) (UniProt Q9HC98); experiment: Binding affinity to wild-type human full length NEK6 (M8 to T313 residues) expressed in bacterial expression system assessed as remaining unbound target protein level at 1000 nM by Kinomescan method relative to control; summary of the method: as §1
[15] = system: Mast/stem cell growth factor receptor Kit (Homo sapiens), P10721 [L576P]; experiment: Binding affinity to human partial length KIT L576P mutant (Y545 to D952 residues) expressed in bacterial expression system assessed as remaining unbound target protein level at 1000 nM by Kinomescan method relative to control; summary of the method: as §2
[16] = target: Serine/threonine-protein kinase TAO2 (Homo sapiens) (UniProt Q9UL54); experiment: Binding affinity to wild-type human partial length TAOK2 (M1 to A320 residues) expressed in mammalian expression system assessed as remaining unbound target protein level at 1000 nM by Kinomescan method relative to control
[17] = target: NT-3 growth factor receptor (Homo sapiens) (UniProt Q16288); experiment: Binding affinity to wild-type human partial length TRKC (Q531 to G825 residues) expressed in mammalian expression system assessed as remaining unbound target protein level at 1000 nM by Kinomescan method relative to control
[18] = system: Phosphatidylinositol 4,5-bisphosphate 3-kinase catalytic subunit alpha isoform (Homo sapiens), P42336 [H1047L]; experiment: Binding affinity to human partial length PIK3CA H1047L mutant (R108 to N1068 residues) expressed in mammalian expression system assessed as remaining unbound target protein level at 1000 nM by Kinomescan method relative to control; summary of the method: as §2
[19] = system: U-937; experiment: Antiproliferative activity against human U937 cells after 72 hrs by Celltiter-Glo assay; format: functional; conditions: U-937, 72 h; summary of the method: as §3
[20] = Clearance in beagle dog at 2 mg/kg, iv by LC-MS/MS analysis; format: ADME, organism-based, Canis lupus familiaris; conditions: in vivo
[21] = target: Cyclin-dependent kinase 9 (Homo sapiens, UniProt P50750); experiment: Inhibition of CDK9 in human MV4-11 cells assessed as decrease in phosphorylation at Thr 186 residues up to 3 uM after 2 hrs by immunoblotting analysis; format: cell-based
Cyclin-dependent kinase 9, sequence (P50750 whole entry): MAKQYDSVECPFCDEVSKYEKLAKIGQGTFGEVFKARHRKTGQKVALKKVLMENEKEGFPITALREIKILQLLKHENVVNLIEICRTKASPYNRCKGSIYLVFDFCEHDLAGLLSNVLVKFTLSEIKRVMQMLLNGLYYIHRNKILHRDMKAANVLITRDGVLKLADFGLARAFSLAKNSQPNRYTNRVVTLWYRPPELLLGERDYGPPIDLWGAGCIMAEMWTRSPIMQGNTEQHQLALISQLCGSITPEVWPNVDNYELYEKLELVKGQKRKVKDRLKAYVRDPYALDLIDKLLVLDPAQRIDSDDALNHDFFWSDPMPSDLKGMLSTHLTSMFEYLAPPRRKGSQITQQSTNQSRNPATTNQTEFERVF

Bone morphogenetic protein receptor type-1B (Homo sapiens), sequence (O00238 whole entry, the tested form may be a part): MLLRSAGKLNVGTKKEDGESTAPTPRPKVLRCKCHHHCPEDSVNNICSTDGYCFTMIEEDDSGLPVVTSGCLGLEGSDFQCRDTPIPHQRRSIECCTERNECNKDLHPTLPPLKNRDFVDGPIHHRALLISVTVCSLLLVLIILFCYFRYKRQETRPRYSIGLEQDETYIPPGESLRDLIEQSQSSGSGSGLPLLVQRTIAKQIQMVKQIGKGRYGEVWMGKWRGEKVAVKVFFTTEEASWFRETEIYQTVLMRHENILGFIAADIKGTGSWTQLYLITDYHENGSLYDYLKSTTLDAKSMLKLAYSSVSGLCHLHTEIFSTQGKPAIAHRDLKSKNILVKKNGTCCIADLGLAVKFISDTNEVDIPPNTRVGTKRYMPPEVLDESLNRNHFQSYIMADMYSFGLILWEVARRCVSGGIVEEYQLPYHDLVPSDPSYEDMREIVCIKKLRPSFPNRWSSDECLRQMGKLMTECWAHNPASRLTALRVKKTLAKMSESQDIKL
Serine/threonine-protein kinase Nek4 (Homo sapiens), sequence (P51957 whole entry, looked up, the tested form may be a part): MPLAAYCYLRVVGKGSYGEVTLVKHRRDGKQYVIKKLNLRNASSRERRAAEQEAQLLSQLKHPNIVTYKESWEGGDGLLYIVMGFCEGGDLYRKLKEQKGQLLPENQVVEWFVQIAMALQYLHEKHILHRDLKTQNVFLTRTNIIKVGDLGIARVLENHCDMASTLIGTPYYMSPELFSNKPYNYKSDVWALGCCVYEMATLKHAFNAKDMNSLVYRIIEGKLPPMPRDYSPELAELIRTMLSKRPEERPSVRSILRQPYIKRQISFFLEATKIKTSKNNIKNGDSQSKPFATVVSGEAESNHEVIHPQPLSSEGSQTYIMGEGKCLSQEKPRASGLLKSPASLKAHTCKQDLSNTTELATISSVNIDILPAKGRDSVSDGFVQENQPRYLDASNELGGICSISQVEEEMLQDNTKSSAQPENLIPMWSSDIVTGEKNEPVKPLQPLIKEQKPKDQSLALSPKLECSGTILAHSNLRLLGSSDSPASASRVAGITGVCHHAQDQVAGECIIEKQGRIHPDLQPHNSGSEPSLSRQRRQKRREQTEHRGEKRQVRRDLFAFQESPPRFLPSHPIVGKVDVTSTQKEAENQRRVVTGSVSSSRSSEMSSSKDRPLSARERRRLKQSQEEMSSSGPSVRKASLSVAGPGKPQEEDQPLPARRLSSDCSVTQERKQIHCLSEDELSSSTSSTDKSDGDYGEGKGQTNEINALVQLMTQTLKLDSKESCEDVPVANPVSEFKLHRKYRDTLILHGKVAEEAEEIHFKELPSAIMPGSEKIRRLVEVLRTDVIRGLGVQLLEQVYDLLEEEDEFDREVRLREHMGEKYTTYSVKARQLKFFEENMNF
Serine/threonine-protein kinase Nek6 (Homo sapiens), sequence (Q9HC98 whole entry, the tested form may be a part): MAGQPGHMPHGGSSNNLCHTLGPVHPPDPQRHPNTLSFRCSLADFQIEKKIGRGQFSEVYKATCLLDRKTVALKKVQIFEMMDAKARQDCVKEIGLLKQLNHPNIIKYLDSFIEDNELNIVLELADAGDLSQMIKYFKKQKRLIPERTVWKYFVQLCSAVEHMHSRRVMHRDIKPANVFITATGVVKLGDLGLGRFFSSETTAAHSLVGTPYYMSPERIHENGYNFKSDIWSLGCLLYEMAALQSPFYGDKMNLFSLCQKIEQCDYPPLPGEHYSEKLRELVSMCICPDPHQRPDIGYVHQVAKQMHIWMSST
Phosphatidylinositol 4,5-bisphosphate 3-kinase catalytic subunit alpha isoform (Homo sapiens), P42336 [H1047L], sequence (P42336 whole entry H1047L, the tested form may be a part, canonical isoform): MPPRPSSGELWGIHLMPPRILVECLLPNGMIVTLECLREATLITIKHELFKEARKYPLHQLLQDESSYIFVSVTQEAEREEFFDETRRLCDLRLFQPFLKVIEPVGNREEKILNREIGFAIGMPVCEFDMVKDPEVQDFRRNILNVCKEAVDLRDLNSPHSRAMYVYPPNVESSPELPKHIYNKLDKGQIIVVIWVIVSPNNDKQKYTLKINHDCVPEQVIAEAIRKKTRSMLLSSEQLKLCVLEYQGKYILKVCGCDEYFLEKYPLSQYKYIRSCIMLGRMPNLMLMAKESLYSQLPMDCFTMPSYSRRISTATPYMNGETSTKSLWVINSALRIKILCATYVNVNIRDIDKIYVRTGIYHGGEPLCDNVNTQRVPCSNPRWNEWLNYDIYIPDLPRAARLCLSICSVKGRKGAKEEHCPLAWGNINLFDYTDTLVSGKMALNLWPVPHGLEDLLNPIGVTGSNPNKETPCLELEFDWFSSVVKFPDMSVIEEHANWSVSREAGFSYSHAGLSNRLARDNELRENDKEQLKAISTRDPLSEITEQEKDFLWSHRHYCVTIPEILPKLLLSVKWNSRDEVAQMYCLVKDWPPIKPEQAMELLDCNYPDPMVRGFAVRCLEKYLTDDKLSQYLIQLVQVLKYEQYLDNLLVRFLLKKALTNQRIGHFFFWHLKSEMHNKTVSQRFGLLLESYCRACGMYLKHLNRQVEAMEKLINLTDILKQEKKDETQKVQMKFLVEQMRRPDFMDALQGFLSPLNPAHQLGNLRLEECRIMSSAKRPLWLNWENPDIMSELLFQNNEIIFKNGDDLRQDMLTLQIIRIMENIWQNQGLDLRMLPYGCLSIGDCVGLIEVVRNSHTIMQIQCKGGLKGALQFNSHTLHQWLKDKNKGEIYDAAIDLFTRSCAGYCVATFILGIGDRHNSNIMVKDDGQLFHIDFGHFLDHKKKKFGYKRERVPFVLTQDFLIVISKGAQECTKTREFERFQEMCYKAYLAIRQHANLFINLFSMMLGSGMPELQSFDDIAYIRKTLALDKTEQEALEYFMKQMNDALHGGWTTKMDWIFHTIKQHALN
Serine/threonine-protein kinase MARK2 (Homo sapiens), sequence (Q7KZI7 whole entry, the tested form may be a part): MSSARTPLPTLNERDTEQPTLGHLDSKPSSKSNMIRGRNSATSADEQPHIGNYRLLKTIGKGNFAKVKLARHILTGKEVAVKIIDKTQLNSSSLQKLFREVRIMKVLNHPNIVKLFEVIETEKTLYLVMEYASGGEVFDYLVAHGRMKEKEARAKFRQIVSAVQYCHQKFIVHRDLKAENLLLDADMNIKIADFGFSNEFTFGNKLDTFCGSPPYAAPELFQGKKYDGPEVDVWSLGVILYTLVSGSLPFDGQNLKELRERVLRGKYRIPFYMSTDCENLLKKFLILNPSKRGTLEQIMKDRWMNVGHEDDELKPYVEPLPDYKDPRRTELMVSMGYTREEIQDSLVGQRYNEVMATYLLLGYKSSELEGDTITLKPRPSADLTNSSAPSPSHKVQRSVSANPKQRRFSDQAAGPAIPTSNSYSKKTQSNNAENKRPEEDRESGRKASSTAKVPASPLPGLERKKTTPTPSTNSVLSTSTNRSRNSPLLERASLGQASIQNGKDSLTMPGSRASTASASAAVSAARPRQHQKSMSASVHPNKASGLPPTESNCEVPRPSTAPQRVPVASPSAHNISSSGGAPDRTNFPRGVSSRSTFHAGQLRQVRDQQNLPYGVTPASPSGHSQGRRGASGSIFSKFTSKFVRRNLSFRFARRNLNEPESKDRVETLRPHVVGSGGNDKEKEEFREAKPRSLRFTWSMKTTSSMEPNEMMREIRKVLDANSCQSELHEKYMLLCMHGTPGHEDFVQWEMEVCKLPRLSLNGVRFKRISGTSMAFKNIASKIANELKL
NT-3 growth factor receptor (Homo sapiens), sequence (Q16288 32-839 limits assumed): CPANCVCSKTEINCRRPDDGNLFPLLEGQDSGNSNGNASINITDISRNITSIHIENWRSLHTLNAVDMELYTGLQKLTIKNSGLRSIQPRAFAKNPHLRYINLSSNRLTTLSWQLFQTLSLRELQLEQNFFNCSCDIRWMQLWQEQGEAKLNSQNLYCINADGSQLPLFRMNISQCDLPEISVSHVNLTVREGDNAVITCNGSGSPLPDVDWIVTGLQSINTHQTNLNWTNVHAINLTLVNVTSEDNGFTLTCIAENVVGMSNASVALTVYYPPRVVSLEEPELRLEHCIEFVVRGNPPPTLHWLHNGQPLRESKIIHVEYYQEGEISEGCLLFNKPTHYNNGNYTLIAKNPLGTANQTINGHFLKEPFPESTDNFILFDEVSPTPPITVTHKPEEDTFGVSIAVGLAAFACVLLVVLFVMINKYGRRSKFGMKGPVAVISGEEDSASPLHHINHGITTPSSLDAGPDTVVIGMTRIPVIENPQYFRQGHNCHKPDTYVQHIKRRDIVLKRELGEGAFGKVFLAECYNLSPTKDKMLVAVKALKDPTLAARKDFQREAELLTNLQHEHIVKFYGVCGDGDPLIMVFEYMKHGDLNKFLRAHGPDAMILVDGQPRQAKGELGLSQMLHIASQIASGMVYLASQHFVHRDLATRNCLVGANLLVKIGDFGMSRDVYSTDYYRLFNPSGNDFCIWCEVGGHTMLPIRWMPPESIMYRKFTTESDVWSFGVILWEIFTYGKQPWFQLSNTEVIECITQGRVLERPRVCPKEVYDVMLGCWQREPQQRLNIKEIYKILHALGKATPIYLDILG

Q: With `COCCN[C@H]1CC[C@H](Nc2cc(-c3csc(NCC4(C#N)CCOCC4)n3)c(Cl)cn2)CC1` as the compound, how does the Activity [1] read?
A: 77%

Q: What about the Activity [2] of the same compound?
A: 90%

Q: What about the GI50 [3] of the same compound?
A: 14 nM

Q: What about the TGI [4] of the same compound?
A: Active

Q: And the Activity [5]?
A: 86%

Q: What about the Activity [6] of the same compound?
A: 100%

Q: And the Activity [7]?
A: 65%

Q: What about the Activity [8] of the same compound?
A: 84%

Q: And the MRT inf [9]?
A: 1.58 h

Q: What about the Activity [10] of the same compound?
A: 98%

Q: And the GI50 [11]?
A: 37 nM

Q: What about the Activity [12] of the same compound?
A: 75%

Q: What about the Activity [13] of the same compound?
A: 90%

Q: What about the Activity [14] of the same compound?
A: 94%

Q: What about the Activity [15] of the same compound?
A: 90%

Q: And the Activity [16]?
A: 60%

Q: What about the Activity [17] of the same compound?
A: 89%

Q: What about the Activity [18] of the same compound?
A: 100%

Q: And the GI50 [19]?
A: 2 nM

Q: What about the clearance [20] of the same compound?
A: 11.9 mL/min/kg

Q: And the inhibition [21]?
A: inactive
